Measurements reported in ChEMBL document CHEMBL1138071, “Design and synthesis of noncompetitive metabotropic glutamate receptor subtype 5 antagonists” (Bioorg Med Chem Lett, 2006).
Activity calls are given as the source filed them. The rule behind the calls is not given here.

How the values were obtained:
[1] = biological target: Metabotropic glutamate receptor 5 (Rattus norvegicus, UniProt P31424); test: Inhibition of [3H]MPEP binding to mGluR5 in rat brain membrane; type: cell membranes
Outline: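 Rat brain membranes spun twice at 30,000g for 10 min, resuspended in ice-cold 50 mM Tris–HCl pH 7.0 with 1% BSA. Displacement by 10 drug concentrations run three times. Incubated 2.5 h at 4 °C to steady state, then filtered over PEI-presoaked glass-fibre filters.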

[2] = biological target: Metabotropic glutamate receptor 5 (Homo sapiens, UniProt P41594); test: Antagonist activity against mGluR5 expressed in CHO cells assessed as inhibition of agonist-induced phosphoinositide hydrolysis; type: functional, cell-based
Metabotropic glutamate receptor 5 (Homo sapiens, UniProt P41594), sequence (P41594 whole entry): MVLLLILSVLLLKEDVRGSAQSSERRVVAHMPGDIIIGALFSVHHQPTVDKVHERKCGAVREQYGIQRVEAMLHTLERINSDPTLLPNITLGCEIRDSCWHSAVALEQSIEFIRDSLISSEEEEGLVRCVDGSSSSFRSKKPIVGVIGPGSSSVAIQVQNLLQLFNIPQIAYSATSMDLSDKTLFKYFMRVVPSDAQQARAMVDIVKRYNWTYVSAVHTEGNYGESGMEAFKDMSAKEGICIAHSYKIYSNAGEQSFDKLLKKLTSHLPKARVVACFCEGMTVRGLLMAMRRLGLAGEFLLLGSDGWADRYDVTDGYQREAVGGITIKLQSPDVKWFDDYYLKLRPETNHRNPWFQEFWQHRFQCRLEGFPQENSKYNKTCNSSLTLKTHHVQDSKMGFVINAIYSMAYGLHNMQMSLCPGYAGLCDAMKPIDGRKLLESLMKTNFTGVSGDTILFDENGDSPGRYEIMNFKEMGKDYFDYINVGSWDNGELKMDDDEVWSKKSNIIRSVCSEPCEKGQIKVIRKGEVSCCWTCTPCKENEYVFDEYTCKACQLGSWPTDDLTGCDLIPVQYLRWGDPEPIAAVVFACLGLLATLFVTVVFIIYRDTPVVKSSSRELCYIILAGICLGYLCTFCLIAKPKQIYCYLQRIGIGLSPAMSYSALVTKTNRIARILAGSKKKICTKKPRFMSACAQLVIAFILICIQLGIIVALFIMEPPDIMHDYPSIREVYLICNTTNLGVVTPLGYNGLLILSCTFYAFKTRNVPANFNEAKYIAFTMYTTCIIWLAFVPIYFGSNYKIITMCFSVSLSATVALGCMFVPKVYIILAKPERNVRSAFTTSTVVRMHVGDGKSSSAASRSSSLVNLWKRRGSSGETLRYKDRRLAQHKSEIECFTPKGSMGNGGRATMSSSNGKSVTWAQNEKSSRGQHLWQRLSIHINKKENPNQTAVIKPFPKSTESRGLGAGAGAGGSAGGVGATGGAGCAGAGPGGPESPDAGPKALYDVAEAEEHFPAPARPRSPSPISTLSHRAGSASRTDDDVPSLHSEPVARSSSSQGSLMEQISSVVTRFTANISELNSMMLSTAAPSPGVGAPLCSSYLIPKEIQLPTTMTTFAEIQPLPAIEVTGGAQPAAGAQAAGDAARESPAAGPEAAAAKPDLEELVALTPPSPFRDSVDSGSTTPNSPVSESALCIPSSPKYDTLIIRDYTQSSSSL

[3] = biological target: Metabotropic glutamate receptor 5 (Rattus norvegicus) (UniProt P31424); test: Inhibition of [3H]MPEP binding to mGluR5 in rat brain membrane at 100 uM; type: cell membranes
Metabotropic glutamate receptor 5 (Rattus norvegicus), sequence (P31424 21-1203 limits assumed): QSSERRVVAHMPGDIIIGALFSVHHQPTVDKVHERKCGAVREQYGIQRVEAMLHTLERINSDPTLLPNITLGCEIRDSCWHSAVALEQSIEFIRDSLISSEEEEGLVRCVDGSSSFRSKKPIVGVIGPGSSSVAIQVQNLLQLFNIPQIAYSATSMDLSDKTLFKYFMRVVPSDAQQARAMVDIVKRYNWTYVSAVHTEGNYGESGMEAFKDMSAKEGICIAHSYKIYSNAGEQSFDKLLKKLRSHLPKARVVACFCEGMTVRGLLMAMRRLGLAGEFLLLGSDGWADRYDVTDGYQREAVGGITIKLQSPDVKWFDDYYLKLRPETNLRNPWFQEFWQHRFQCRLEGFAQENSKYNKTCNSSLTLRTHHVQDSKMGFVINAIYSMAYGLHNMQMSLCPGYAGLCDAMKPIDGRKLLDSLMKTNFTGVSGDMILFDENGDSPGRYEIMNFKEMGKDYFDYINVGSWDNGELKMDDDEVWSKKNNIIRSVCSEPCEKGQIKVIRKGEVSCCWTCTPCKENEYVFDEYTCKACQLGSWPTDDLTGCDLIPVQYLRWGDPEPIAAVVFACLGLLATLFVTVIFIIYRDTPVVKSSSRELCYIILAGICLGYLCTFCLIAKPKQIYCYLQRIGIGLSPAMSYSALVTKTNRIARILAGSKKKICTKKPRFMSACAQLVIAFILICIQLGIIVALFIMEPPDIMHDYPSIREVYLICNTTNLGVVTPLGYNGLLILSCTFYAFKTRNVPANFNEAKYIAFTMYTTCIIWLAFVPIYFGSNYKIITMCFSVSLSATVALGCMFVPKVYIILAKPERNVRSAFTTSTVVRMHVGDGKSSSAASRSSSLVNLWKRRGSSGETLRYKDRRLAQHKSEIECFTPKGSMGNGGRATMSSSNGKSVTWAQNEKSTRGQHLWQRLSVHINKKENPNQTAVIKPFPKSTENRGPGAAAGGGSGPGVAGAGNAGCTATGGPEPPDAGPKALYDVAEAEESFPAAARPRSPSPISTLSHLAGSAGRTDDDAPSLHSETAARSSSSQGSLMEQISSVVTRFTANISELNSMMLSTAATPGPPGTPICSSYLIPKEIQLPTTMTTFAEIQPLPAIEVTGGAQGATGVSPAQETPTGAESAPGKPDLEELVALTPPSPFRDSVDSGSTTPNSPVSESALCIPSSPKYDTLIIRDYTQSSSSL

[4] = biological target: Metabotropic glutamate receptor 5 (Rattus norvegicus) (UniProt P31424); conditions: Brain, Membrane, 10 uM

Metabotropic glutamate receptor 5 (Rattus norvegicus, UniProt P31424), sequence (P31424 whole entry): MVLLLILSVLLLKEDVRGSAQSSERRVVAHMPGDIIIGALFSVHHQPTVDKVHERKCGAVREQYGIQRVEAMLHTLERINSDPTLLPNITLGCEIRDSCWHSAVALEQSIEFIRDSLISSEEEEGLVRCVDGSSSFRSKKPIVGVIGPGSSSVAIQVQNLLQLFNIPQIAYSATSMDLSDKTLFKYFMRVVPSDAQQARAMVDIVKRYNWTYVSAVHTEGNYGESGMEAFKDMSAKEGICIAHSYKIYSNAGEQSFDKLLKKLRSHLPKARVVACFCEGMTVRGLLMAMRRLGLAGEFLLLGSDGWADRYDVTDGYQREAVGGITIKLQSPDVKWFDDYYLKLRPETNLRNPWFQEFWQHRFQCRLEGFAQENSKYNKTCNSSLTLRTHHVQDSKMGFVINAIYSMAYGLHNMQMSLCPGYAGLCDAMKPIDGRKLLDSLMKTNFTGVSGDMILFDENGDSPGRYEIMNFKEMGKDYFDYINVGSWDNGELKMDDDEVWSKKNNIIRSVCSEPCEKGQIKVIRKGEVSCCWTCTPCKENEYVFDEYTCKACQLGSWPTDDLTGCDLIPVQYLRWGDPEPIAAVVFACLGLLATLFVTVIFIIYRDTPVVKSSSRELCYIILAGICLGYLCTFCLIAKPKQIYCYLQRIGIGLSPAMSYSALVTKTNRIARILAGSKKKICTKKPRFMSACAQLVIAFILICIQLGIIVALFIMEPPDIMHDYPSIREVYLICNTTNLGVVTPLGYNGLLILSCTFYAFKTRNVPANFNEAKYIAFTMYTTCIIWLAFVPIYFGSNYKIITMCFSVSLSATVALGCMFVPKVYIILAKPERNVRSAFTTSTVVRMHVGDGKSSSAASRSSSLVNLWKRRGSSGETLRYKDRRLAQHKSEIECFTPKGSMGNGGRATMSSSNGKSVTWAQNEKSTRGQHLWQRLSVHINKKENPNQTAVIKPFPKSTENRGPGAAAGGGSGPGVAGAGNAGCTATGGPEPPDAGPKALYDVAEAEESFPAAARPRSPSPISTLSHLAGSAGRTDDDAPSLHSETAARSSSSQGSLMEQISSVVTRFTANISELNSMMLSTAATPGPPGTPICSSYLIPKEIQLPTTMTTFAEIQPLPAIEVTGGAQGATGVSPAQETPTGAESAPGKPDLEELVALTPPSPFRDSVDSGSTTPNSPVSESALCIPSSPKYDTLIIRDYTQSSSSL

Row | Compound | IC50 [1] [µM] | Activity [3] | further results
1 | O=C(Nc1cccc(Cl)n1)c1cccc(Cl)c1 | 1.53 | – | IC50 [2]: 12.7 µM
2 | Cc1cccc(NC(=O)C2CCCN(Cc3cccc(Cl)c3)C2)n1 (centres undefined) | – | – | inhibition [3]: 31%
3 | Cc1cccc(NCc2ccccc2)n1 | – | inactive | –
4 | Cc1cccc(NC(=O)c2ccccc2Cl)n1 | – | inactive | –
5 | Cc1cccc(NC(=O)C2CCCN(C)C2)n1 (centres undefined) | – | inactive | –
6 | Cc1cccc(/C=C/c2ccccc2)n1 | 1.08 | – | –
7 | Cc1csc(NC(=O)c2cccc(Cl)c2)n1 | 5.49 | – | IC50 [2]: 15 µM
8 | Cc1cccc(NC(=O)c2cccnc2)n1 | – | inactive | –
9 | Cc1cccc(NC(=O)c2cccc(Oc3ccccc3)c2)n1 | 57 | – | –
10 | Cc1cccc(NC(=O)C2CCCN(Cc3ccccc3)C2)n1 (centres undefined) | – | – | inhibition [3]: 14%
11 | Cc1csc(NC(=O)c2ccccc2)n1 | 65 | – | –
12 | Cc1cccc(NC(=O)c2ccccc2)n1 | 35 | – | –
13 | Cc1cccc(NC(=O)c2cccc(OCc3ccccc3)c2)n1 | 33 | – | –
14 | COc1cccc(C(=O)Nc2cccc(C)n2)c1 | 9.76 | – | IC50 [2]: 46 µM
15 | Cc1cccc(NC(=O)c2cccc(Cl)c2)n1 | 1.73 | – | inhibition [4]: 66%
16 | Cc1cccc(NC(=O)c2cccc3ccccc23)n1 | 62.8 | – | –
17 | Cc1cccc(C(=O)Nc2cccc(C)n2)c1 | 1.84 | – | IC50 [2]: 5.9 µM
18 | Cc1cccc(NC(=O)c2cccc(-c3ccccc3)c2)n1 | 7.3 | – | IC50 [2]: 18.3 µM

Row | Compound | IC50 [1] [µM] | Activity [3] | further results
19 | Cc1cccc(NC(=O)c2cccc(Br)c2)n1 | 0.65 | – | IC50 [2]: 5.48 µM
20 | Cc1csc(NC(=O)c2cccnc2)n1 | – | inactive | –
21 | Cc1cccc(NC(=O)c2ccc3ccccc3c2)n1 | – | inactive | –
22 | Cc1cccc(NC(=O)c2cccc(C#N)c2)n1 | 0.33 | – | IC50 [2]: 5.33 µM
23 | Cc1cccc(NC(=O)c2cccc(C(F)(F)F)c2)n1 | 18.7 | – | –
24 | Cc1cccc(NC(=O)c2ccc(Cl)cc2)n1 | – | inactive | –
25 | COc1cccc(C(=O)Nc2nc(C)cs2)c1 | 9.1 | – | –
26 | Cc1cccc(NC(=O)c2cccc(OCCc3ccccc3)c2)n1 | 23.6 | – | –
27 | O=C(Nc1ccccn1)c1ccccc1 | 95.4 | – | –
28 | Cc1ccc(O)c(/N=N/c2ccccc2)n1 | 1.17 | – | –
29 | Cc1cccc(NC(=O)c2cccc(S(C)(=O)=O)c2)n1 | – | inactive | –
30 | Cc1cccc(NC(=O)c2cccc(/C=C/c3ccccc3)c2)n1 | – | inactive | –
31 | Cc1cccc(CNc2ccccc2)n1 | – | inactive | –
32 | Cc1ccc(S(=O)(=O)Nc2cccc(C)n2)cc1 | – | inactive | –
33 | Cc1cccc(NC(=O)c2cccc(I)c2)n1 | 1.08 | – | IC50 [2]: 10.8 µM
34 | Cc1ccc(S(=O)(=O)N2CCCC(C(=O)Nc3cccc(C)n3)C2)cc1 (centres undefined) | – | – | inhibition [3]: 31%
35 | Cc1cccc(NC(=O)c2cccc(OS(C)(=O)=O)c2)n1 | 83.6 | – | –
